# According to ChEMBL document CHEMBL1151417, “Cytotoxic triterpenoid glycosides from the roots of Gordonia chrysandra” (J Nat Prod, 2009):
# Columns and labels:
# Type in all cases: functional, cell-based
# A2780 = assay: Cytotoxicity against human A2780 cells after 96 hrs by MTT assay; conditions: A2780, 96 h
# Outline: (§1)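 Cells kept in RPMI 1640 with 10% FBS, L-glutamine, penicillin/streptomycin at 37 °C, 5% CO2. 1.5 × 10³ cells/well seeded; after 24 h compounds added in DMSO at five final concentrations (0.01-10 […]), triplicate wells, 96 h exposure. MTT (0.5 mg/mL) 4 h at 37 °C, formazan dissolved in DMSO, A570 read. IC50 = 50% OD reduction vs control from dose-response curve.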
# HCT-8 = assay: Cytotoxicity against human HCT8 cells after 96 hrs by MTT assay; conditions: HCT-8, 96 h; outline: as §1
# BGC-823 = assay: Cytotoxicity against human BGC823 cells after 96 hrs by MTT assay; conditions: BGC-823, 96 h; outline: as §1
# Bel-7402 = assay: Cytotoxicity against human Bel7402 cells after 96 hrs by MTT assay; conditions: Bel-7402, 96 h; outline: as §1
# A549 = assay: Cytotoxicity against human A549 cells after 96 hrs by MTT assay; conditions: A549, 96 h; outline: as §1
Structure (SMILES),IC50 (A2780),IC50 (HCT-8),IC50 (BGC-823),IC50 (Bel-7402),IC50 (A549)
CC(=O)O[C@H]1C(=O)[C@@]2(C)[C@H]([C@H](OC(=O)c3ccccc3)[C@]3(O)C[C@H](OC(=O)[C@H](O)[C@@H](NC(=O)c4ccccc4)c4ccccc4)C(C)=C1C3(C)C)[C@]1(OC(C)=O)CO[C@@H]1C[C@@H]2O [PACLITAXEL],0.9 µM,3.6 µM,0.04 µM,6.3 µM,0.001 µM
C/C=C(/C)C(=O)O[C@H]1[C@H](OC(=O)/C(C)=C\C)[C@]2(CO)[C@H](O)C[C@]3(C)C(=CC[C@@H]4[C@@]5(C)CC[C@H](O[C@@H]6O[C@H](C(=O)O)[C@@H](O)[C@H](O[C@@H]7OC[C@H](O)[C@H](O)[C@H]7O)[C@H]6O)C(C)(C)[C@@H]5CC[C@]43C)[C@@H]2CC1(C)C [GORDONOSIDE C],0.4 µM,1.2 µM,2.5 µM,0.7 µM,1.8 µM
C/C=C(/C)C(=O)O[C@H]1[C@H](OC(=O)/C(C)=C\C)[C@]2(CO)[C@H](OC(C)=O)C[C@]3(C)C(=CC[C@@H]4[C@@]5(C)CC[C@H](O[C@@H]6O[C@H](C(=O)O)[C@@H](O)[C@H](O[C@@H]7OC[C@H](O)[C@H](O)[C@H]7O)[C@H]6O)C(C)(C)[C@@H]5CC[C@]43C)[C@@H]2CC1(C)C [GORDONOSIDE D],> 10 µM,> 10 µM,> 10 µM,> 10 µM,> 10 µM
C/C=C(/C)C(=O)O[C@H]1[C@H](OC(=O)/C(C)=C\C)[C@]2(CO)[C@H](O)[C@H](O)[C@]3(C)C(=CC[C@@H]4[C@@]5(C)CC[C@H](O[C@@H]6O[C@H](C(=O)O)[C@@H](O)[C@H](O[C@@H]7OC[C@H](O)[C@H](O)[C@H]7O)[C@H]6O)[C@@](C)(C(=O)OC)[C@@H]5CC[C@]43C)[C@@H]2CC1(C)C [GORDONOSIDE G],> 10 µM,> 10 µM,> 10 µM,> 10 µM,> 10 µM
C/C=C(/C)C(=O)O[C@H]1[C@H](OC(=O)/C(C)=C\C)[C@]2(CO)[C@H](O)C[C@]3(C)C(=CC[C@@H]4[C@@]5(C)CC[C@H](O[C@@H]6O[C@H](C(=O)O)[C@@H](O)[C@H](O[C@@H]7OC[C@H](O)[C@H](O)[C@H]7O)[C@H]6O)[C@@](C)(C(=O)OC)[C@@H]5CC[C@]43C)[C@@H]2CC1(C)C [GORDONOSIDE F],2 µM,> 10 µM,> 10 µM,1.3 µM,> 10 µM
C/C=C(/C)C(=O)O[C@H]1[C@H](OC(=O)/C(C)=C\C)[C@]2(CO)[C@H](OC(C)=O)C[C@]3(C)C(=CC[C@@H]4[C@@]5(C)CC[C@H](O[C@@H]6O[C@H](C(=O)O)[C@@H](O)[C@H](O[C@@H]7OC[C@H](O)[C@H](O)[C@H]7O)[C@H]6O)[C@@](C)(CO)[C@@H]5CC[C@]43C)[C@@H]2CC1(C)C [GORDONOSIDE B],> 10 µM,> 10 µM,> 10 µM,> 10 µM,> 10 µM
C/C=C(/C)C(=O)O[C@H]1[C@H](OC(=O)/C(C)=C\C)[C@]2(CO)[C@H](O)C[C@]3(C)C(=CC[C@@H]4[C@@]5(C)CC[C@H](O[C@@H]6O[C@H](C(=O)O)[C@@H](O)[C@H](O[C@@H]7OC[C@H](O)[C@H](O)[C@H]7O)[C@H]6O)[C@@](C)(CO)[C@@H]5CC[C@]43C)[C@@H]2CC1(C)C [GORDONOSIDE A],5.5 µM,> 10 µM,> 10 µM,4.7 µM,> 10 µM
C/C=C(/C)C(=O)O[C@H]1[C@H](OC(=O)/C(C)=C\C)[C@]2(CO)[C@H](O)C[C@]3(C)C(=CC[C@@H]4[C@@]5(C)CC[C@H](O[C@@H]6O[C@H](C(=O)O)[C@@H](O)[C@H](O[C@@H]7OC[C@H](O)[C@H](O)[C@H]7O)[C@H]6O)[C@@](C)(C=O)[C@@H]5CC[C@]43C)[C@@H]2CC1(C)C [GORDONOSIDE E],2 µM,2.7 µM,> 10 µM,1.1 µM,> 10 µM
